ChEMBL document CHEMBL1759921, “N5-phosphonoacetyl-L-ornithine (PALO): a convenient synthesis and investigation of influence on regulation of amino acid biosynthetic genes in Saccharomyces cerevisiae” (Bioorg Med Chem Lett, 2011)
Activity calls are given as the source filed them. The calls are words filed in the database; no cut-off is given here.

What was measured:
Format in all cases: functional, organism-based
Saccharomyces cerevisiae [1] = assay: Increase in TAP-tagged CPA1 protein level in Saccharomyces cerevisiae YSC1178-7502950 at 15 uM by Western blotting analysis relative to control
Summary of the method: (§1)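 TAP-tagged strains (BY4741 background, untagged BY4741 as control) were grown from a saturated culture in supplemented minimal medium. At inoculation they received 15 µM PALO in 50 mM potassium phosphate pH 6.8, buffer alone, 1 mg/mL L-arginine, or both. Cells grown at 30 °C and harvested at OD600 0.4–0.6. Extracts were western blotted with anti-TAP antibody, with Coomassie-stained duplicate gels as loading controls. Band intensity was quantified.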

Saccharomyces cerevisiae [2] = assay: Increase in TAP-tagged ARG5,6 protein level in Saccharomyces cerevisiae YSC1178-7500224 at 15 uM by Western blotting analysis relative to control; summary of the method: as §1
Saccharomyces cerevisiae [3] = assay: Decrease in TAP-tagged ARG5,6 protein level in Saccharomyces cerevisiae YSC1178-7500224 at 15 uM by Western blotting analysis in presence of arginine relative to control; summary of the method: as §1
Saccharomyces cerevisiae [4] = assay: Increase in TRP5 mRNA level in Saccharomyces cerevisiae BY4741 at 15 uM by Northern blot analysis relative to control
Summary of the method: (§2)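 BY4741 inoculated from a saturated culture (30 °C, YPD) into minimal medium with leucine, methionine, uracil and histidine. Treatments were added at inoculation: 15 µM PALO in 50 mM potassium phosphate pH 6.8, buffer alone (untreated), 1 mg/mL L-arginine, or both. Cells grown at 30 °C and harvested at mid-log (OD600 0.4–0.6). mRNA measured by quantitative northern blot, normalized to SCR1; mean of three replicates.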

Saccharomyces cerevisiae [5] = assay: Increase in TAP-tagged TRP5 protein level in Saccharomyces cerevisiae YSC1178-7500415 at 15 uM by Western blotting analysis relative to control; summary of the method: as §1
Saccharomyces cerevisiae [6] = assay: Effect on growth rate in Saccharomyces cerevisiae BY4741
Summary of the method: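 Growth followed at 30 °C in nitrogen-limiting medium: 2% dextrose, 1 mM ammonium sulfate, 100 µM potassium phosphate pH 6.8, and 10 µg/mL each of leucine, methionine, uracil and histidine.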

Saccharomyces cerevisiae [7] = assay: Decrease in CPA1 mRNA level in Saccharomyces cerevisiae BY4741 at 15 uM by Northern blot analysis in presence of arginine relative to control; summary of the method: as §2
Saccharomyces cerevisiae [8] = assay: Decrease in TAP-tagged CPA1 protein level in Saccharomyces cerevisiae YSC1178-7502950 at 15 uM by Western blotting analysis in presence of arginine relative to control; summary of the method: as §1
Saccharomyces cerevisiae [9] = assay: Increase in CPA1 mRNA level in Saccharomyces cerevisiae BY4741 at 15 uM by Northern blot analysis relative to control; summary of the method: as §2
Saccharomyces cerevisiae [10] = assay: Decrease in ARG5,6 mRNA level in Saccharomyces cerevisiae BY4741 at 15 uM by Northern blot analysis in presence of arginine relative to control; summary of the method: as §2
Saccharomyces cerevisiae [11] = assay: Decrease in TRP5 mRNA level in Saccharomyces cerevisiae BY4741 at 15 uM by Northern blot analysis in presence of arginine relative to control; summary of the method: as §2
Saccharomyces cerevisiae [12] = assay: Increase in ARG5,6 mRNA level in Saccharomyces cerevisiae BY4741 at 15 uM by Northern blot analysis relative to control; summary of the method: as §2
Saccharomyces cerevisiae [13] = assay: Decrease in TAP-tagged TRP5 protein level in Saccharomyces cerevisiae YSC1178-7500415 at 15 uM by Western blotting analysis in presence of arginine relative to control; summary of the method: as §1
Saccharomyces cerevisiae [14] = assay: Decrease in TRP5 mRNA level in Saccharomyces cerevisiae BY4741 at 1 mg/ml by Northern blot analysis relative to control; summary of the method: as §2
Saccharomyces cerevisiae [15] = assay: Decrease in TAP-tagged ARG5,6 protein level in Saccharomyces cerevisiae YSC1178-7500224 at 1 mg/ml by Western blotting analysis relative to control; summary of the method: as §1
Saccharomyces cerevisiae [16] = assay: Decrease in TAP-tagged TRP5 protein level in Saccharomyces cerevisiae YSC1178-7500415 at 1 mg/ml by Western blotting analysis relative to control; summary of the method: as §1
Saccharomyces cerevisiae [17] = assay: Decrease in ARG5,6 mRNA level in Saccharomyces cerevisiae BY4741 at 1 mg/ml by Northern blot analysis relative to control; summary of the method: as §2
Saccharomyces cerevisiae [18] = assay: Decrease in CPA1 mRNA level in Saccharomyces cerevisiae BY4741 at 1 mg/ml by Northern blot analysis relative to control; summary of the method: as §2
Saccharomyces cerevisiae [19] = assay: Decrease in TAP-tagged CPA1 protein level in Saccharomyces cerevisiae YSC1178-7502950 at 1 mg/ml by Western blotting analysis relative to control; summary of the method: as §1

For `N[C@@H](CCCNC(=O)CP(=O)(O)O)C(=O)O`, the Activity (Saccharomyces cerevisiae [1]) was “inactive”, the Activity (Saccharomyces cerevisiae [2]) was “inactive” and the Activity (Saccharomyces cerevisiae [3]) was “Active”. For the same molecule, the Activity (Saccharomyces cerevisiae [4]) was “inactive”, the Activity (Saccharomyces cerevisiae [5]) was “inactive” and the Activity (Saccharomyces cerevisiae [6]) was “inactive”. For the same molecule, the Activity (Saccharomyces cerevisiae [7]) was “Active”, the Activity (Saccharomyces cerevisiae [8]) was “Active” and the Activity (Saccharomyces cerevisiae [9]) was “inactive”. The Activity (Saccharomyces cerevisiae [10]) was “Active”, the Activity (Saccharomyces cerevisiae [11]) was “inactive” and the Activity (Saccharomyces cerevisiae [12]) was “inactive”. For the same molecule, the Activity (Saccharomyces cerevisiae [13]) was “inactive”.

For `N=C(N)NCCC[C@H](N)C(=O)O`, the Activity (Saccharomyces cerevisiae [14]) was “inactive”, the Activity (Saccharomyces cerevisiae [15]) was “Active” and the Activity (Saccharomyces cerevisiae [16]) was “inactive”. For the same molecule, the Activity (Saccharomyces cerevisiae [17]) was “Active”, the Activity (Saccharomyces cerevisiae [18]) was “Active” and the Activity (Saccharomyces cerevisiae [19]) was “Active”.
